Reference: ChEMBL document CHEMBL3217724, “Synthesis and evaluation of a series of benzothiophene acrylonitrile analogs as anticancer agents” (Medchemcomm, 2013)
The source made the active and inactive calls. The calls are words filed in the database; no cut-off is given here.

Experiments:
CCRF-CEM = assay: Growth inhibition of human CCRF-CEM cells; type: functional
How it was run: (§1)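 NCI 60-human-cancer-cell-line panel, five-dose screen after a preliminary screen. GI50 is the molar concentration giving 50% growth inhibition.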

[1] = Growth inhibition of human UO31 cells; type: functional; conditions: UO-31
How it was run: (§2)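 NCI 60-cell-line panel, five-dose screen; GI50 is the molar concentration giving 50% growth inhibition.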

Malme-3M = assay: Growth inhibition of human MALME-3M cells; type: functional; how it was run: as §1
HCT-116 = assay: Growth inhibition of human HCT116 cells; type: functional; how it was run: as §1
[2] = Growth inhibition of pig LLC-PK1 cells by Alamar Blue assay; type: cell-based, Sus scrofa
How it was run: (§3)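 Cell viability was read with AlamarBlue dye in 96-well format and GI50 values derived, to assess P-gp effects. Cells were P-gp-expressing NCI/ADR-Res ovarian cancer cells and L-MDR1 porcine epithelial cells, each with its non-expressing parent line. P-gp expression was confirmed by Western blot with β-actin as loading control. Resistance is the GI50 in the P-gp line over the GI50 in the parent line.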

786-0 = assay: Growth inhibition of human 786-0 cells; type: functional; how it was run: as §1
[3] = Growth inhibition of human OVCAR8 cells by Alamar Blue assay; type: functional; conditions: OVCAR-8; how it was run: as §3
[4] = Growth inhibition of human OVCAR5 cells; type: functional; conditions: OVCAR-5; how it was run: as §1
SW-620 = assay: Growth inhibition of human SW620 cells; type: functional; how it was run: as §2
HT-29 = assay: Growth inhibition of human HT-29 cells; type: functional; how it was run: as §1
[5] = Growth inhibition of human SF539 cells; type: functional; conditions: SF-539; how it was run: as §1
U-251 = assay: Growth inhibition of human U251 cells; type: functional; how it was run: as §2
SN12C = assay: Growth inhibition of human SN12C cells; type: functional; how it was run: as §2
SNB-19 = assay: Growth inhibition of human SNB19 cells; type: functional; how it was run: as §2
K562 = assay: Growth inhibition of human K562 cells; type: functional; how it was run: as §1
SK-MEL-2 = assay: Growth inhibition of human SK-MEL-2 cells; type: functional; how it was run: as §1
[6] = Growth inhibition of human HOP92 cells; type: functional; conditions: HOP-92; how it was run: as §1
SK-OV-3 = assay: Growth inhibition of human SKOV3 cells; type: functional; how it was run: as §2
NCI-H226 = assay: Growth inhibition of human NCI-H226 cells; type: functional; how it was run: as §1
A498 = assay: Growth inhibition of human A498 cells; type: functional; how it was run: as §1
DU-145 = assay: Growth inhibition of human DU145 cells; type: functional; how it was run: as §1
[7] = biological target: T1, Tubulin beta (Homo sapiens) (UniProt P68371+Q9H4B7+Q13509+P04350+Q3ZCM7+P07437+Q13885+Q9BVA1+Q9BUF5+A6NNZ2); assay: Inhibition of tubulin beta in human PC3 cells assessed as multiple spindle-poles formation at 100 nM after 24 hrs by DAPI-staining based immunofluorescence assay; type: cell-based; conditions: PC-3
How it was run: (§4)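 PC3 cells were treated 24 h at 100 nM, with docetaxel 100 nM for comparison. Tubulin immunofluorescence with DAPI nuclear counterstain was used to score chromosome overduplication and multiple spindle poles.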

SF-268 = assay: Growth inhibition of human SF268 cells; type: functional; how it was run: as §1
SNB-75 = assay: Growth inhibition of human SNB75 cells; type: functional; how it was run: as §2
HL-60(TB) = assay: Growth inhibition of human HL-60(TB) cells; type: functional; how it was run: as §1
NCI-H460 = assay: Growth inhibition of human NCI-H460 cells; type: functional; how it was run: as §1
[8] = Growth inhibition of human OVCAR8 cells; type: functional; conditions: OVCAR-8; how it was run: as §1
[9] = Growth inhibition of human RXF393 cells; type: functional; conditions: RXF 393; how it was run: as §1
[10] = Growth inhibition of human NCI-ADR-RES cells; type: functional; how it was run: as §1
PC-3 [11] = assay: Induction of apoptosis in human PC3 cells assessed as formation of mitotic castastrophe at 10 to 100 nM after 72 hrs by Hoechst 33342 staining; type: functional, cell-based
How it was run: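 PC3 prostate cancer cells were treated 72 h at 10 and 100 nM. Nuclei were stained with Hoechst 33342 and visualized by fluorescence imaging.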

LLC-PK1 [12] = assay: Growth inhibition of pig LLC-PK1 cells expressing MDR1 by Alamar Blue assay; type: functional; conditions: Sus scrofa
How it was run: (§5)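 Porcine epithelial L-MDR1 (P-gp expressing) cells and their non-expressing parent line were exposed to compound for 72 h. Viability was read with AlamarBlue dye and GI50 derived. P-gp expression was verified by Western blot with β-actin as loading control. The resistance ratio compares GI50 in MDR1 versus parent cells.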

[13] = Growth inhibition of human EKVX cells; type: functional; how it was run: as §1
LLC-PK1 [14] = assay: Resistance factor, ratio of GI50 for pig LLC-PK1 cells expressing MDR1 to GI50 for pig LLC-PK1 cells; parameters: species or system Sus scrofa; how it was run: as §5
[15] = Growth inhibition of human HCC2998 cells; type: functional; conditions: HCC 2998; how it was run: as §1
MCF7 = assay: Growth inhibition of human MCF7 cells; type: functional; how it was run: as §1
[16] = Growth inhibition of human OVCAR4 cells; type: functional; conditions: OVCAR-4; how it was run: as §1
[17] = Growth inhibition of human BT549 cells; type: functional; conditions: BT-549; how it was run: as §1
PC-3 [18] = assay: Induction of beta tubulin de-stabilization in human PC3 cells at 1 to 100 nM after 24 hrs by DAPI-staining based immunofluorescence assay; type: cell-based
How it was run: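 PC3 cells were treated 24 h at 1, 10 and 100 nM, then immunostained for beta-tubulin with DAPI nuclear counterstain. Docetaxel (stabilizer) and vinblastine (destabilizer) at 10 nM served as references.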

PC-3 [19] = assay: Growth inhibition of human PC3 cells; type: functional; how it was run: as §1
A549 = assay: Growth inhibition of human A549 cells; type: functional; how it was run: as §1
[20] = Growth inhibition of human Hs578T cells; type: functional; conditions: Hs-578T; how it was run: as §1
COLO 205 = assay: Growth inhibition of human COLO205 cells; type: functional; how it was run: as §1
ACHN = assay: Growth inhibition of human ACHN cells; type: functional; how it was run: as §1
[21] = biological target: T1, Tubulin beta (Homo sapiens); assay: Inhibition of tubulin beta in human PC3 cells assessed as chromosomal overduplication at 100 nM after 24 hrs by DAPI-staining based immunofluorescence assay; type: cell-based; conditions: PC-3; how it was run: as §4
PC-3 [22] = assay: Growth inhibition of human PC3 cells after 72 hrs by Alamar Blue assay; type: functional; conditions: PC-3, 72 h
How it was run: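 PC3 prostate cancer cells and docetaxel-resistant PC3-DR cells were exposed to drug for 72 hours in 96-well format. Viability was read with AlamarBlue dye and GI50 derived. Resistance is the GI50 in PC3-DR over the GI50 in parental PC3.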

NCI-H322M = assay: Growth inhibition of human NCI-H322M cells; type: functional; how it was run: as §1
[23] = Growth inhibition of human LOXIMVI cells; type: functional; conditions: LOX IMVI; how it was run: as §1
RPMI-8226 = assay: Growth inhibition of human RPMI8226 cells; type: functional; how it was run: as §1
[24] = Growth inhibition of human SF295 cells; type: functional; conditions: SF-295; how it was run: as §1
Tubulin (Homo sapiens) = Tubulin (Homo sapiens) (UniProt P68371+Q9H4B7+P0DPH7+P68366+Q13509+Q71U36+P04350+Q3ZCM7+P07437+P68363+Q9BQE3+Q6PEY2+Q13885+Q9BVA1+Q9BUF5); assay: Inhibition of tubulin polymerization (unknown origin) after 1 hr; type: protein-complex assay
How it was run: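 Purified tubulin was allowed to polymerize for 1 h with increasing concentrations of compound. Docetaxel and vinblastine were the stabilizing and destabilizing references.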

M14 = assay: Growth inhibition of human M14 cells; type: functional; how it was run: as §1
[25] = Growth inhibition of human HCT15 cells; type: functional; conditions: HCT-15; how it was run: as §1
CAKI-1 = assay: Growth inhibition of human Caki1 cells; type: functional; how it was run: as §1
NCI-H23 = assay: Growth inhibition of human NCI-H23 cells; type: functional; how it was run: as §1
SK-MEL-28 = assay: Growth inhibition of human SK-MEL-28 cells; type: functional; how it was run: as §1
[26] = Growth inhibition of human OVCAR3 cells; type: functional; conditions: OVCAR-3; how it was run: as §1
HOP-62 = assay: Growth inhibition of human HOP62 cells; type: functional; how it was run: as §1
SK-MEL-5 = assay: Growth inhibition of human SK-MEL-5 cells; type: functional; how it was run: as §1
PC-3 [27] = assay: cells; conditions: Homo sapiens, PC-3, 72 h
NCI-H522 = assay: Growth inhibition of human NCI-H522 cells; type: functional; how it was run: as §1
MDA-MB-231 = assay: Growth inhibition of human MDA-MB-231 cells; type: functional; how it was run: as §1
TK-10 = assay: Growth inhibition of human TK10 cells; type: functional; how it was run: as §2
[28] = Growth inhibition of human MOLT4 cells; type: functional; conditions: MOLT-4; how it was run: as §1
MDA-MB-435 = assay: Growth inhibition of human MDA-MB-435 cells; type: functional; how it was run: as §1
KM12 = assay: Growth inhibition of human KM12 cells; type: functional; how it was run: as §1
[29] = Growth inhibition of P-gp expressing human NCI-ADR-RES cells by Alamar Blue assay; type: functional
How it was run: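 72-h cytotoxicity in 96-well plates with AlamarBlue viability dye, giving GI50. Line 1 uses docetaxel-resistant PC3 prostate cells (PC3-DR), and line 2 uses NCI/ADR-Res ovarian cells. P-gp expression in both was confirmed by Western blot, with β-actin as the loading control.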

T47D = assay: Growth inhibition of human T47D cells; type: functional; how it was run: as §2
SR = assay: Growth inhibition of human SR cells; type: functional; how it was run: as §2

Q: Which results are given for `COc1cc(/C(C#N)=C/c2cc3ccccc3s2)cc(OC)c1OC`?
A: GI50 (CCRF-CEM): 25.1 nM; GI50 [1]: 52.4 nM; GI50 (Malme-3M): 23.3 nM; GI50 (HCT-116): 49.4 nM; GI50 [2]: 9.7 nM; GI50 (786-0): 12.2 nM; GI50 [3]: 5.2 nM; GI50 [4]: 61.5 nM; GI50 (SW-620): 40.8 nM; GI50 (HT-29): 31.9 nM; GI50 [5]: 24.8 nM; GI50 (U-251): 50 nM; GI50 (SN12C): 68.4 nM; GI50 (SNB-19): 44 nM; GI50 (K562): 30.4 nM; GI50 (SK-MEL-2): 41.6 nM; GI50 [6]: 17.9 nM; GI50 (SK-OV-3): 47.2 nM; GI50 (NCI-H226): > 100 nM; GI50 (A498): 28.8 nM; GI50 (DU-145): 21.1 nM; inhibition [7]: Active; GI50 (SF-268): 46.7 nM; GI50 (SNB-75): 41.5 nM; GI50 (HL-60(TB)): 24.4 nM; GI50 (NCI-H460): 35.9 nM; GI50 [8]: 23.5 nM; GI50 [9]: 24.9 nM; GI50 [10]: 27.5 nM; Activity (PC-3 [11]): Active; GI50 (LLC-PK1 [12]): 11.7 nM; GI50 [13]: 52.1 nM; RatioGI50 (LLC-PK1 [14]): 1.2; GI50 [15]: 16.3 nM; GI50 (MCF7): 40.2 nM; GI50 [16]: > 100 nM; GI50 [17]: 36.6 nM; Activity (PC-3 [18]): Active; GI50 (PC-3 [19]): 45 nM; GI50 (A549): 41.2 nM; GI50 [20]: 42.7 nM; GI50 (COLO 205): 46.9 nM; GI50 (ACHN): 73.2 nM; inhibition [21]: Active; GI50 (PC-3 [22]): 8.6 nM; GI50 (NCI-H322M): 51.7 nM; GI50 [23]: 48.7 nM; GI50 (RPMI-8226): 28.6 nM; GI50 [24]: 33.7 nM; inhibition (Tubulin (Homo sapiens)): Dose-dependent effect; GI50 (M14): 37.9 nM; GI50 [25]: 46.1 nM; GI50 (CAKI-1): 51.4 nM; GI50 (NCI-H23): 52.3 nM; GI50 (SK-MEL-28): > 100 nM; GI50 [26]: 23 nM; GI50 (HOP-62): 98.9 nM; GI50 (SK-MEL-5): 34.4 nM; GI50 (PC-3 [27]): 7.6 nM; GI50 (NCI-H522): 29.7 nM; GI50 (MDA-MB-231): 33 nM; GI50 (TK-10): 36.3 nM; GI50 [28]: 39.7 nM; GI50 (MDA-MB-435): 23.5 nM; GI50 (KM12): 22.2 nM; GI50 [29]: 3.2 nM; GI50 (T47D): > 100 nM; GI50 (SR): 46.6 nM
